Source: PubChem
The list is not random: actives were taken first. Their share in the collection is about 2.9%.
Runt-CBFb FRET = inhibitors of RUNX1 Runt–CBFb binding, primary screen, biochemical, FRET, Cerulean-Runt, Venus-CBFb, uHTS; 220,000 tested, 0.46% active; Runt-related transcription factor 1 (Homo sapiens) + Core-binding factor subunit beta …; inhibition, % at 20 µM; Cerulean-Runt/Venus-CBFb FRET ratio 530/480, 1 h;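 active means inhibition over about 50% at 20 µM in the single-dose screen, limit read from the data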;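 further: 0% = DMSO wells and 100% = excess unlabeled CBFb competitor control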
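Schedule: protein complex preformed 1 h, compound exposure 1 h, room temperature, dark; test system: Cerulean-labeled Runt domain protein; amount: 100 nM per protein; buffer or medium: Tris 50 mM pH 7.5, KCl, K2SO4, 0.01% BSA; read-out: loss of energy transfer signal; detection: FRET fluorescence; controls: 5 µM unlabeled CBFb as full-inhibition high control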
RBBP9 inhibitor = human RBBP9 inhibitors, primary screen, biochemical, fluorescence polarization, FP-Rh probe, HTS; recombinant RBBP9; 220,000 tested, 0.2% active; inhibition, % at 7.94 µM; Serine hydrolase RBBP9 (Homo sapiens), O75884;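 active means inhibition above the campaign mean of all tested compounds plus 3 SD, cut at about 14% in these data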;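 further: plate controls were DMSO wells with RBBP9 for no effect and wells lacking RBBP9 protein for full effect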
Target sequence (O75884 whole entry, looked up): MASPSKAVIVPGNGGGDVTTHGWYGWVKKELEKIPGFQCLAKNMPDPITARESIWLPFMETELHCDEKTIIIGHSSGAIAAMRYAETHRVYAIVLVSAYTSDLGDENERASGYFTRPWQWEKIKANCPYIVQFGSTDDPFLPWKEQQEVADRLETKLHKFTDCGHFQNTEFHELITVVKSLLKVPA
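System: RBBP9 protein | Quantity: 2.5 µM RBBP9 dispensing solution, before mixing | Reagent: FP-Rh probe, 375 nM dispensing solution | Timing: Enzyme-compound preincubation 30 min, then probe labeling 45 min, 25 °C | Measured by: Fluorescence polarization | Read-out: % inhibition | Replication: One well per compound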
Runt-SMMHC FRET = inhibitors of RUNX1 Runt–CBFb-SMMHC binding, primary screen, biochemical, FRET, Cerulean-Runt, Venus-CBFb-SMMHC, uHTS; Runt-related transcription factor 1 (Homo sapiens) + Core-binding factor subunit beta …; Cerulean-Runt/Venus-CBFb-SMMHC FRET ratio 530/480, 1 h; inhibition, % at 20 µM; 220,000 tested, 0.74% active;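 active means mean inhibition across duplicate retests at 20 µM reaching about 50%, limit read from the data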;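 further: 0% = DMSO wells and 100% = wells with excess untagged CBFb-SMMHC; inhibitors lower the FRET ratio by blocking Runt binding to CBFb-SMMHC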
Hck Nef HTS = inhibitors of Nef-activated human Hck kinase, primary screen, biochemical, Z-Lyte FRET, 384-well, Hck-YEEI; Tyrosine-protein kinase HCK (Homo sapiens), P08631; Recombinant Hck-YEEI plus Nef, Z-Lyte FRET kinase assay; inhibition, % at 20 µM; 220,000 tested, 0.68% active; AID 463187, 2010;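 active means Hck-Nef kinase inhibition above about 50%, limit read from the data; inactive means inhibition below that limit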;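 further: 0% = DMSO with Hck plus Nef and 100% = Hck alone without Nef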
PfM18AAP inh-1 = PfM18AAP inhibitors, malaria aminopeptidase, primary screen, biochemical, QFRET, recombinant enzyme | M18 aspartyl aminopeptidase (Plasmodium falciparum 3D7) | H-Glu-NHMec fluorogenic cleavage | inhibition, % at 7.35 µM | 290,000 tested, 1.2% active | AID 1822, 2009;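 active means inhibition above the campaign mean inhibition over all tested compounds plus 3 SD, cut at about 28% in these data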;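 further: 0% = plate median of test compound wells and 100% = 2 mM ZnCl2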
RanGTP-Imp inh = inhibitors of RanGTP-importin-beta interaction, primary screen, biochemical, FRET, CFP-Ran, YFP-importin-beta, homogeneous | cell-free CFP-Ran/YFP-importin-beta FRET ratio | AID 2216, 2009 | inhibition, % (no concentration beside the values) | 300,000 tested, 1.1% active | Ran GTPase (GTP-bound) - importin-beta complex;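 active means more than half of the replicate wells show a fall in the fluorescence ratio signal beyond about 16%, limit read from the data, passing the limit was not always enough; inconclusive means exactly half of the replicate wells pass the set limit; inactive means fewer than half of replicates pass the limit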;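 further: 0% = DMSO wells and 100% = Ran loaded with GDP instead of GTP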
PfM18AAP inh-2 = PfM18AAP inhibitors, malaria aminopeptidase, confirmation, biochemical, QFRET, recombinant enzyme, triplicate; shares compounds with PfM18AAP inh-1; H-Glu-NHMec fluorogenic cleavage; inhibition, % at 7.35 µM; 2,400 tested, 28% active; AID 2170, 2009;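 active means mean inhibition over replicate wells above the hit cutoff set for the earlier primary screen, cut at about 29% in these data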;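 further: 0% = median of test compound wells and 100% = 2 mM ZnCl2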
CTSL1 confirm = cathepsin L1 inhibitors, retest, confirmation, counter-screen for PFM18AAP inhibitor project, biochemical, QFRET, triplicate. purified cathepsin L1, Z-Leu-Arg-MCA fluorescence. 2,400 tested, under 10 active. inhibition, % at 5.96 µM. shares compounds with PfM18AAP inh-1;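 active means average inhibition across replicates above the hit cutoff set in the earlier primary screen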;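 further: 0% = median of test compound wells and 100% = Z-Phe-Ala-diazomethylketone 1 µM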
Target sequence (P07711 whole entry, looked up): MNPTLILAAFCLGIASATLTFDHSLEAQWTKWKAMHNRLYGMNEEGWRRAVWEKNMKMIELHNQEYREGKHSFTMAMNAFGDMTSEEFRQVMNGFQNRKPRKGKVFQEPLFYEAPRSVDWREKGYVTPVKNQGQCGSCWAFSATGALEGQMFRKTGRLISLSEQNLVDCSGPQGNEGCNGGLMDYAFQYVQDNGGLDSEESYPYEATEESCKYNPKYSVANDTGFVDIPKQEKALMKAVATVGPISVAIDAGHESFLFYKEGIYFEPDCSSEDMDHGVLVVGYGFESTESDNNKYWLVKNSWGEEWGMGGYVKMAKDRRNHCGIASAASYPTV
* = called active by the depositor; u = inconclusive; x = no result given.

SMILES	Runt-CBFb FRET	RBBP9 inhibitor	Runt-SMMHC FRET	Hck Nef HTS	PfM18AAP inh-1	RanGTP-Imp inh	PfM18AAP inh-2	CTSL1 confirm
COc1cccc(NC(=S)N2CCN(S(=O)(=O)c3ccccc3)CC2)c1	x	x	x	x	3.8	x	x	x
O=C(CN1CCN(c2ccc(F)cc2)CC1)Nc1ccc2c(c1)OCCO2	x	x	x	x	2.3	4.3	x	x
CCCCN1C(=O)N(c2nnc(C(C)(C)C)s2)C(O)C1c1ccc(C)cc1 (stereo unspecified)	-3.4	-7.7	0.6	-3.2	12.9	2.2	x	x
O=C(NNC(=O)c1ccc2ccccc2c1O)Nc1ccc(F)cc1	x	x	x	x	33.6*	0.2	-3.1	2.9
Cc1cccc(NC(=O)CSc2nc3[nH]ncc3c(=O)n2-c2ccccc2)c1	-3.0	-6.2	3.8	0.4	35.9*	-0.2	-1.6	3.4
Cn1cccc1/C=C1\SC(=O)N(CC(=O)Nc2ccc(Cl)cc2)C1=O	-1.3	-6.6	-2.3	-0.5	-18.4	5.0	x	x
Cc1ccc(S(=O)(=O)N2CCN(CC(=O)N/N=C\c3ccc(O)c(O)c3)CC2)cc1	15.6	-6.6	2.3	8.1	47.8*	-3.7	39.7*	-1.6
COc1ccc(C(=O)NC2CC3CCCC(C2)N3Cc2ccccc2)cc1OC (stereo unspecified)	x	x	x	x	-5.7	0.6	x	x
Cn1c(=O)c2c(ncn2CC(=O)OCC(=O)c2ccc(F)c(F)c2)n(C)c1=O	x	x	x	x	-1.5	0.1	x	x
COc1cccc(C2C(C#N)=C(N)OC3=C2C(=O)CC(c2ccco2)C3)c1OCc1ccc(F)cc1 (stereo unspecified)	20.8	-5.1	4.9	5.6	35.0*	2.3	-52.8	-5.6
COc1ccc(N2CSC3=C(C#N)C(c4ccc(OC)c(OC)c4)CC(=O)N3C2)c(OC)c1 (stereo unspecified)	23.0	2.6	31.3	0.3	17.9	3.2	x	x
CCC1CN(C(=O)N2CCC(C(=O)NCc3cccc(OC)c3OC)CC2)c2cc(C)ccc2O1 (stereo unspecified)	x	x	x	x	-13.1	0.7	x	x
C/C(=N\N1C(=O)CSC1=S)c1ccc(Br)cc1	15.6	-8.2	0.3	-6.2	50.2*	3.2	10.2	5.1
CC1(C)CC2(CC(c3ccccc3F)c3ccc(O)c(O)c3O2)NC(=S)N1 (stereo unspecified)	46.5	-4.6	53.2	23.6	49.0*	-0.7	80.9*	4.5
COc1ccc(NC(=S)NCCN2CCC(C)CC2)cc1Cl	29.5	5.4	30.0	25.3	36.0*	0.2	13.7	1.9
Cc1ccc(C(=O)Nc2nnc(CC(=O)N/N=C/c3ccc(O)c(O)c3)s2)cc1	x	x	x	x	55.6*	3.7	50.5*	4.5
Cc1[nH][nH]c(=O)c1C(c1ccc(N(C)C)c(Br)c1)c1c(C)[nH][nH]c1=O	3.7	-2.1	-3.4	11.4	35.7*	2.2	16.9	5.0
NC(=O)c1c(NC(NC(=O)c2ccco2)C(=O)c2ccc(Cl)cc2)sc2c1CCCC2 (stereo unspecified)	29.5	-0.9	12.9	0.6	38.2*	-4.5	-22.0	0.7
COc1ccc(CCC(=O)NCC(c2ccco2)N2CCc3ccccc32)cc1 (stereo unspecified)	x	x	x	x	x	-0.8	x	x
C=CCc1cccc(/C=N/c2ncn[nH]2)c1O	0.2	-7.4	-1.2	0.5	57.0*	-8.6	43.0*	-4.0
Cc1cccn2c(=O)c3cc(C(=O)NCCN4CCOCC4)n(Cc4ccccc4)c3nc12	1.7	x	6.5	x	x	x	x	x
Cc1ccc(-c2csc(N/N=C/c3ccco3)n2)c(C)c1	9.4	-10.1	-1.1	0.0	32.6*	u	-60.1	2.5
Cc1ccc(C)c(S(=O)(=O)N2CCCC2CNC(=O)C(=O)NCC2CCCO2)c1 (stereo unspecified)	x	x	x	x	x	-0.3	x	x
COc1ccc(N(C(=O)CSCC(=O)Nc2cc(C)on2)C(C(=O)NC2CCCCC2)c2ccc(O)c(O)c2)cc1 (stereo unspecified)	2.8	-4.8	2.3	8.5	60.5*	1.3	48.2*	1.1
Cc1ccc(NC(=O)Nn2cnnc2)cc1Cl	x	x	x	x	68.8*	3.4	53.8*	-1.9
SMILES	Runt-CBFb FRET	RBBP9 inhibitor	Runt-SMMHC FRET	Hck Nef HTS	PfM18AAP inh-1	RanGTP-Imp inh	PfM18AAP inh-2	CTSL1 confirm
COc1ccc(-n2c(SCC(=O)NCc3cccs3)nc3[nH]ncc3c2=O)cc1	1.2	-5.2	-2.6	0.4	52.2*	u	34.2*	-0.1
Oc1cc(O)c2c(c1)O[C@H](c1ccc(O)c(O)c1)[C@H](O)C2	x	x	x	x	81.1*	-2.8	66.1*	1.4
O=C(NS(=O)(=O)Nc1ccc(Br)cn1)c1c[nH]c2ccccc12	x	x	x	x	-1.6	-1.1	x	x
CSc1nc2oc3c(c2c2nncn12)CC(C)(C)SC3	8.9	-0.6	8.0	0.5	31.8*	-1.7	-6.1	-10.3
COc1ccc(CCn2c(=N)c(S(=O)(=O)c3ccccc3)cc3c(=O)n4ccccc4nc32)cc1	x	x	x	x	-2.8	-0.9	x	x
Cc1cc(NC(=O)CN2CCN(S(=O)(=O)c3ccc(Cl)cc3)CC2)no1	1.0	-11.9	0.2	-0.2	-6.6	-3.0	x	x
N#Cc1cccc(NC(=O)CCNS(=O)(=O)c2ccc3[nH]c(=O)oc3c2)c1	x	x	x	x	1.6	-9.4	x	x
CCO[C@H]1OC(C(=O)Nc2ccccc2)=C[C@@H](c2ccc(C(F)(F)F)cc2)[C@@H]1CCCO	-0.1	-7.9	-1.5	-5.3	2.9	0.8	x	x
COc1ccc(C(=O)CC(=O)C(=O)Nc2ccccc2Cl)cc1	x	x	x	x	2.4	-0.8	x	x
COc1ccc(OC)c(NC(=O)c2cccc(N3C(=O)C4C5C=CC(C6CC56)C4C3=O)c2)c1 (stereo unspecified)	x	x	x	x	-0.6	-3.2	x	x
Cc1cc(/C=C2\Sc3ccccc3N2C)cc(C)[n+]1CC1CCCO1 (stereo unspecified)	1.4	-3.9	46.1	-28.2	50.3*	x	-41.2	2.6
CCOC(=O)COc1ccc2c(c1)c(C(C)=O)c(C)n2-c1ccc(OC)cc1	x	x	x	x	3.2	1.0	x	x
O=C(CN1CCC(NC(=O)Nc2ccccc2)CC1)Nc1ccc([N+](=O)[O-])cc1	x	x	x	x	-11.4	-9.8	x	x
O=C(CCC(=O)N1CCN(c2ccc(O)cc2)CC1)c1cccs1	49.4	-5.8	0.5	-5.4	52.6*	-0.6	-18.1	-29.2
